“And” between values parts separate entries of the source, which are not always exact repeats. Equal values may be shown once.
Molecular target: metallo-beta-lactamase VIM-2 (Pseudomonas aeruginosa)
Assay: VIM-2 metallo-beta-lactamase inhibitors, late-stage follow-up, biochemical, absorbance, probe candidates and analogs (AID 624079)
Settings: purified VIM-2, nitrocefin hydrolysis, epi-absorbance
Outline: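 Measure: four-parameter IC50 from OD-converted fluorescence. Assay system: purified VIM-2 metallo-beta-lactamase enzyme, Pseudomonas aeruginosa target. Quantity: 0.132 nM enzyme. Probe or stimulus: nitrocefin at 60 µM. Times: 15 min preincubation, 25 min nitrocefin hydrolysis, 25 °C, EDTA stop. Detection: Plate-fluorescence quench, ex 480 nm, em 530 nm. Replication: triplicates.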

Row | SMILES | IC50
1 | CN1CCN(NC(=O)CN2C(=O)/C(=C/c3c(Cl)cccc3Cl)SC2=S)CC1 | 3.98 µM and 4.55 µM
2 | CN1CCN(NC(=O)CN2C(=O)/C(=C/c3c(Cl)ccc(Cl)c3Cl)SC2=S)CC1 | 0.548 µM

— PubChem BioAssay AID624079 (The Scripps Research Institute Molecular Screening Center, 2012)
